Test results as given in ChEMBL document CHEMBL4020820, “Insights into the Impact of a Membrane-Anchoring Moiety on the Biological Activities of Bivalent Compounds As Potential Neuroprotectants for Alzheimer's Disease” (J Med Chem, 2018).
Activity calls are given as the source filed them. The calls are words filed in the database; no cut-off is given here.

Assays:
Lipid bilayer [1] = assay: Binding affinity to DPPC membrane assessed as appearance of disordered membrane structure at […] at 25 degC by SAXD analysis
In short: (§1)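 DPPC (2 mg) with compound at 10:1 lipid:compound molar ratio, hydrated in 100 mM NaCl, 25 mM Hepes pH 7.4, vortexed at 55 °C to form multilamellar vesicles. Small- and wide-angle X-ray diffraction at 25 and 50 °C; 10 min equilibration, 10 min exposure; d-spacings and chain packing read from reflections.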

Lipid bilayer [2] = assay: Binding affinity to DPPC membrane assessed as phase separation in membrane structure at […] at 50 degC by SAXD analysis; in short: as §1
Brain [3] = assay: Effect on oxidative phosphorylation efficiency in C57BL/6 mouse brain mitochondria assessed as ADP/O ratio at 3.3 uM using succinate as substrate (reference value: 1.3 +/- 0.2); assay type: ADME
Lipid bilayer [4] = assay: Binding affinity to DPPC membrane assessed as change in enthalpy by differential scanning calorimetry (reference value: 8.7 kcal/mol)
In short: (§2)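 Multilamellar DPPC vesicles (2 mg lipid) with compound at various lipid:compound molar ratios (40:1 up to 5:1) in 100 mM NaCl, 25 mM Hepes pH 7.4, made by vortexing at 55 °C. Samples degassed 10 min, buffer as reference. DSC scans 10–60 °C at 60 °C/h. Traces normalized to DPPC content. Onset (Tc), completion temperature and enthalpy taken from thermograms.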

Brain [5] = assay: Effect on oxidative phosphorylation efficiency in C57BL/6 mouse brain mitochondria assessed as respiratory control ratio at 3.3 uM using succinate as substrate (reference value: 2.3 +/- 0.2); assay type: ADME
Brain [6] = assay: Effect on oxidative phosphorylation efficiency in C57BL/6 mouse brain mitochondria assessed as ADP/O ratio at 3.3 uM using glutamate (reference value: 2.3 +/- 0.3); assay type: ADME
Brain [7] = assay: Effect on oxidative phosphorylation efficiency in C57BL/6 mouse brain mitochondria assessed as respiratory control ratio using glutamate at 3.3 uM (reference value: 3.8 +/- 0.5); assay type: ADME
[8] = Neuroprotective activity against tetracycline removal-induced cytotoxicity in human MC65 cells assessed as increase in cell viability after 72 hrs by MTT assay; assay type: functional, cell-based; conditions: MC65, 72 h
In short: (§3)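 MC65 cells kept in DMEM/10% FBS with 1 µg/mL tetracycline and G418. Cells washed twice with PBS, seeded in Opti-MEM at 4×10^4/well without tetracycline, given compound (0.3 µM, alone or in combination), 72 h at 37 °C. MTT added for 4 h, formazan dissolved in DMSO, A570 read. Viability as % of +TC controls; six replicates, ≥3 independent runs.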

Lipid bilayer [9] = assay: Binding affinity to DPPC membrane assessed as shift in onset of transition temperature at 40:1 […] molar ratio by differential scanning calorimetry; in short: as §2
Lipid bilayer [10] = assay: Binding affinity to DPPC membrane assessed as appearance of disordered membrane structure at […] at 25 degC by WAXD analysis; conditions: in the assay text read “SAXD analysis” for “WAXD analysis”; in short: as §1
Brain [11] = assay: Effect on oxidative phosphorylation efficiency in C57BL/6 mouse brain mitochondria assessed as change in state 3 respiratory rate of glutamate at 3.3 uM relative to control; assay type: ADME
Brain [12] = assay: Effect on oxidative phosphorylation efficiency in C57BL/6 mouse brain mitochondria assessed as change in state 4 respiratory rate of succinate at 3.3 uM; assay type: ADME
Lipid bilayer [13] = assay: Binding affinity to DPPC membrane assessed as phase transition completion temperature at 5:1 […] molar ratio by differential scanning calorimetry (reference value: 43.1 degC); in short: as §2
[14] = Effect on electron transport chain mitochondrial complex-3 activity in C57BL/6 mouse brain mitochondria assessed as change in initial rate of reduction of cytochrome C at 3.3 uM in presence of decylubiquinone by spectrophotometry; assay type: ADME
In short: (§4)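 Frozen-thawed C57BL/6 mouse brain mitochondria solubilized in 5% cholate (pH 7.2), diluted in KME buffer (100 mM KCl, 50 mM MOPS, 1 mM EGTA), treated with compound at 3.3 µM. Complex I: NADH consumption at 340 nm with 100 µM antimycin A, 1 mM decylubiquinone, 150 µM NADH, 40 µg/mL protein, ± 7.5 µM rotenone. Complex IV taken after background subtraction. Mean ± SEM, n=4.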

Cortical neurone = assay: Neuroprotective activity in E17 rat primary cortical neurons assessed as increase in neurite outgrowth after 4 days by DAPI-staining based assay; assay type: functional, cell-based
In short: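 Rat E17 cortical neurons on poly-D-lysine coverslips (2×10^4/well) in neurobasal/B27/Glutamax, treated with DMSO or compound from DIV1. Fixed at DIV5 in 4% PFA; neurites immunostained for beta III tubulin, nuclei with DAPI.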

Brain [15] = assay: Effect on oxidative phosphorylation efficiency in C57BL/6 mouse brain mitochondria assessed as decrease in ADP-stimulated respiratory rate of glutamate at 3.3 uM; assay type: ADME
N2a = assay: Neuroprotective activity in mouse N2A cells assessed as increase in neurite outgrowth at 0.3 uM after 48 hrs by fluorescent microscopic method; assay type: functional, cell-based
In short: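 N2a cells seeded at 1×10^4/well in MEM with 0.5% FBS plus compound (0.3 µM) for 48 h. Neurite outgrowth stain, then fluorescence imaging at 10× (20 images per well). Average neurite length quantified; mean ± SEM, n=3.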

[16] = Effect on electron transport chain mitochondrial complex-4 activity in C57BL/6 mouse brain mitochondria assessed as change in first-order rate of consumption of reduced cytochrome C at 3.3 uM measured over 7.5 mins by spectrophotometry; assay type: ADME; conditions: 0.125 h; in short: as §4
[17] = Effect on electron transport chain mitochondrial complex-1 activity in C57BL/6 mouse brain mitochondria assessed as change in rate of NADH consumption at 3.3 uM in presence of antimycin A/decylubiquinone by spectrophotometry; assay type: ADME; in short: as §4
[18] = Effect on electron transport chain mitochondrial complex-2 activity in C57BL/6 mouse brain mitochondria assessed as change in rate of oxidation of DCPIP at 3.3 uM using succinate as substrate in presence of decylubiquinone by spectrophotometry; assay type: ADME; in short: as §4
Brain [19] = assay: Effect on oxidative phosphorylation efficiency in C57BL/6 mouse brain mitochondria assessed as change in state 3 respiratory rate of succinate at 3.3 uM; assay type: ADME
MC65 = assay: Neuroprotective activity against tetracycline removal-induced cytotoxicity in human MC65 cells assessed as increase in cell viability at 0.3 uM after 72 hrs by MTT assay; assay type: functional, cell-based; in short: as §3
Lipid bilayer [20] = assay: Binding affinity to DPPC membrane assessed as increase in membrane thickness at […] at 50 degC by SAXD analysis; in short: as §1

| Activity (Lipid bilayer [1]) | Ratio (Brain [3]) | deltaH (Lipid bilayer [4]) [kcal/mol] | Ratio (Brain [5]) | Ratio (Brain [6]) | Ratio (Brain [7]) | Activity (Lipid bilayer [9]) | Activity (Lipid bilayer [10]) | Structure (SMILES) | EC50 [8] [nM] | Activity (N2a) | other results |
| --- | --- | --- | --- | --- | --- | --- | --- | --- | --- | --- | --- |
| Active | 1.2 | 3 to 5 | 2.4 | 2.4 | 4.4 | Active | Active | COc1cc(/C=C/C(=O)/C(Cc2cn(CCNC(=O)COCC(=O)NCCCCO[C@H]3CC[C@@]4(C)C(=CC[C@H]5[C@@H]6CC[C@H]([C@H](C)CCCC(C)C)[C@@]6(C)CC[C@@H]54)C3)nn2)=C(O)/C=C/c2ccc(O)c(OC)c2)ccc1O | 296 | – | Activity (Lipid bilayer [2]): Active |
| – | – | – | – | – | – | – | – | COc1cc(/C=C/C(=O)/C(Cc2cn(CCCCCCNC(=O)COCC(=O)NCCCCN[C@H]3CC[C@@]4(C)C(=CC[C@H]5[C@@H]6CC[C@H]([C@H](C)CCCC(C)C)[C@@]6(C)CC[C@@H]54)C3)nn2)=C(O)/C=C/c2ccc(O)c(OC)c2)ccc1O | 212 | – | – |
| – | – | – | – | – | – | – | – | COc1cc(/C=C/C(=O)/C(Cc2cn(CCCCCCNC(=O)COCC(=O)NCCCCO[C@H]3CC[C@@]4(C)C(=CC[C@H]5[C@@H]6CC[C@H]([C@H](C)CCCC(C)C)[C@@]6(C)CC[C@@H]54)C3)nn2)=C(O)/C=C/c2ccc(O)c(OC)c2)ccc1O | 1850 | – | – |
| Active | 1.1 | 3 to 5 | 2.1 | 2.3 | 3.9 | Active | Active | COc1cc(/C=C/C(=O)/C(Cc2cn(CCNC(=O)COCC(=O)NCCCCO[C@H]3CC[C@@]4(C)C(=CC[C@H]5[C@@H]6C[C@@H]7O[C@]8(CC[C@@H](C)CO8)[C@@H](C)[C@@H]7[C@@]6(C)CC[C@@H]54)C3)nn2)=C(O)/C=C/c2ccc(O)c(OC)c2)ccc1O | 8.3 | Active | Activity (Brain [11]): 11.5%; Activity (Brain [12]): Non-Toxic; Activity (Lipid bilayer [2]): Active; T (Lipid bilayer [13]): 42.4 °C; Activity [14]: Not Active; Activity (Cortical neurone): Active; Activity (Brain [15]): Toxic; Activity [16]: Not Active; Activity [17]: Not Active; Activity [18]: Not Active; Activity (Brain [19]): Non-Toxic |
| – | – | – | 1.2 | – | – | – | – | CCCCNC(=O)COCC(=O)NCCn1cc(C/C(C(=O)/C=C/c2ccc(O)c(OC)c2)=C(O)\C=C\c2ccc(O)c(OC)c2)nn1 | – | inactive | Activity (MC65): inactive |
| Active | 1.1 | 3 to 5 | 2.6 | 2.4 | 3.9 | Active | Active | COc1cc(/C=C/C(=O)/C(Cc2cn(CCNC(=O)COCC(=O)NCCCCN[C@H]3CC[C@@]4(C)C(=CC[C@H]5[C@@H]6CC[C@H]([C@H](C)CCCC(C)C)[C@@]6(C)CC[C@@H]54)C3)nn2)=C(O)/C=C/c2ccc(O)c(OC)c2)ccc1O | 56.5 | – | Activity (Lipid bilayer [20]): Active; T (Lipid bilayer [13]): 42.4 °C |
| – | – | – | – | – | – | – | – | COc1cc(/C=C/C(=O)/C(Cc2cn(CCCCCCNC(=O)COCC(=O)NCCCCO[C@H]3CC[C@@]4(C)C(=CC[C@H]5[C@@H]6C[C@@H]7O[C@]8(CC[C@@H](C)CO8)[C@@H](C)[C@@H]7[C@@]6(C)CC[C@@H]54)C3)nn2)=C(O)/C=C/c2ccc(O)c(OC)c2)ccc1O | 30.3 | Active | Activity (Cortical neurone): Active |
